The text below walks through data of ChEMBL document CHEMBL3585321, “Synthesis and antimicrobial activity of chloramphenicol-polyamine conjugates” (Bioorg Med Chem, 2015).

Molecules are shown by their SMILES. Calls of active or inactive are those of the source. The calls are words filed in the database; no cut-off is given here.

The test system of data set [1] is Staphylococcus aureus. Kind of data set: Antibacterial activity against methicillin-resistant Staphylococcus aureus GRE2272 assessed as inhibition of bacterial growth. Type of data set: functional, organism-based.
In data set [2] the test system is Staphylococcus aureus. Kind of data set: Antibacterial activity against methicillin-resistant Staphylococcus aureus GRE2372 assessed as inhibition of bacterial growth. Type of data set: functional, organism-based.
Data set [3] concerns Staphylococcus aureus. Kind of data set: Antibacterial activity against methicillin-resistant Staphylococcus aureus GRE2691 assessed as inhibition of bacterial growth. Type of data set: functional, organism-based.
The subject of data set [4] is Staphylococcus aureus. Description: Antibacterial activity against wild type Staphylococcus aureus assessed as inhibition of bacterial growth. Type of data set: functional, organism-based.
The test system of data set [5] is Escherichia coli. Kind of data set: Antibacterial activity against Escherichia coli lacking chromosomal rrn alleles and containing pKK35 plasmids possessing 23S rRNA A2058G mutant assessed as inhibition of bacterial growth. Type of data set: functional, organism-based.
For data set [6], the system named is Escherichia coli. Description: Antibacterial activity against wild type Escherichia coli K-12 assessed as inhibition of bacterial growth. Type of data set: functional, organism-based.
The subject of data set [7] is Escherichia coli. Description: Antibacterial activity against Escherichia coli lacking chromosomal rrn alleles and containing pKK35 plasmids possessing 23S rRNA A2503C mutant assessed as inhibition of bacterial growth. Type of data set: functional, organism-based.
Data set [8] deals with Escherichia coli. Kind of data set: Antibacterial activity against Escherichia coli BL21(DE3) expressing delta-tolC gene assessed as inhibition of bacterial growth. Type of data set: functional, organism-based. In short, it runs like this: (§1)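 IC50 from bacterial cultures grown in LB medium without drug or with drug across a range of concentrations, reported in μM. Three independent experiments, each with two replicates, given as mean±SD.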

Data set [9] deals with Escherichia coli. Kind of data set: Antibacterial activity against Escherichia coli Rosetta(DE3) containing rare tRNA genes and chloramphenicol resistant gene in pLysS plasmid assessed as inhibition of bacterial growth. Type of data set: functional, organism-based. The procedure, abridged: as §1
Data set [10] relates to Staphylococcus aureus. Kind of data set: Antibacterial activity against wild type Staphylococcus aureus assessed as inhibition of bacterial growth at antibacterial IC50 level in presence of 10 times IC50 levels of putrescine. Type of data set: functional, organism-based. In short, it runs like this:
(§2)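 Cells started at A560 0.020 in M9 medium with drug at its own growth IC50, alone or with putrescine, spermidine or spermine at 10×IC50. Cultures run until the drug-free control reached A560 0.800. Growth given as percent of control optical density. At least three experiments, two replicates each, mean±SD, p<0.05.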

The test system of data set [11] is Staphylococcus aureus. Description: Antibacterial activity against wild type Staphylococcus aureus assessed as inhibition of bacterial growth at antibacterial IC50 level in presence of 10 times IC50 levels of spermine. Type of data set: functional, organism-based. The procedure, abridged:
as §2

The test system of data set [12] is Staphylococcus aureus. Kind of data set: Antibacterial activity against wild type Staphylococcus aureus assessed as inhibition of bacterial growth at antibacterial IC50 level in presence of 10 times IC50 levels of spermidine. Type of data set: functional, organism-based. In short, it runs like this: as §2
In data set [13] the test system is Escherichia coli. Kind of data set: Antibacterial activity against wild type Escherichia coli K-12 assessed as inhibition of bacterial growth at antibacterial IC50 level in presence of 10 times IC50 levels of putrescine. Type of data set: functional, organism-based. In short, it runs like this:
as §2

The test system of data set [14] is Escherichia coli. Description: Antibacterial activity against wild type Escherichia coli K-12 assessed as inhibition of bacterial growth at antibacterial IC50 level in presence of 10 times IC50 levels of spermine. Type of data set: functional, organism-based. The procedure, abridged: as §2
Data set [15] deals with Escherichia coli. Kind of data set: Antibacterial activity against wild type Escherichia coli K-12 assessed as inhibition of bacterial growth at antibacterial IC50 level in presence of 10 times IC50 levels of spermidine. Type of data set: functional, organism-based. In short, it runs like this:
as §2

Data set [16] relates to Escherichia coli. Kind of data set: Reduction in protein content in Escherichia coli K-12 at 35.5 uM (reference value: 57 +/- 6.35 mg/g w.w). Type of data set: functional.
The test system of data set [17] is Escherichia coli. Kind of data set: Reduction in putrescine content in Escherichia coli K-12 at 35.5 uM by UV and mass spectrometry (reference value: 7.6 +/- 1.2 umol/g w.w). Type of data set: functional.
Data set [18] concerns Escherichia coli. Description: Reduction in spermidine content in Escherichia coli K-12 at 35.5 uM by UV and mass spectrometry (reference value: 1.63 +/- 0.5 umol/g w.w). Type of data set: functional.
The test system of data set [19] is Escherichia coli K-12. Kind of data set: Drug level in Escherichia coli K-12 at 35.5 uM by RP-HPLC method. Type of data set: ADME, organism-based. The settings on record: in vivo.
Data set [20] concerns Escherichia coli. Description: Reduction in putrescine content in Escherichia coli K-12 at 35.5 uM after 3 hrs by UV and mass spectrometry. Type of data set: functional. To be noted: K-12, 3 h.
In data set [21] the test system is Escherichia coli. Description: Reduction in spermidine content in Escherichia coli K-12 at 35.5 uM after 3 hrs by UV and mass spectrometry. Type of data set: functional. The settings on record: K-12, 3 h.
In data set [22] the test system is Escherichia coli K-12. Description: Drug metabolism in Escherichia coli K-12 assessed as N8,N8-dibenzylspermidine formation at 35.5 uM by RP-HPLC method. Type of data set: ADME, organism-based. The settings on record: escherichia coli k-12, in vivo. In short, it runs like this: (§3)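 Washed cells homogenized in 0.6 M HClO4 and centrifuged. Supernatant checked by RP-HPLC for released N8,N8-dibenzylspermidine.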

The test system of data set [23] is Escherichia coli. Kind of data set: Activity of Escherichia coli chloramphenicol acetyltransferase assessed as coenzyme A formation using acetyl coenzyme A at 0.154 mM.
Data set [24] deals with Escherichia coli. Description: Ratio of Vmax to Km for Escherichia coli chloramphenicol acetyltransferase assessed as coenzyme A formation using acetyl coenzyme A at 0.154 mM.
Data set [25] is described as follows: Inhibition of Escherichia coli K-12 70S ribosome poly(U)-programmed ribosome (complex C) bearing tRNAPhe at E-site and Ac[3H]Phe-tRNA at P-site assessed as reduction in peptide bond formation using puromycin(S) substrate.
For data set [26], the system named is Escherichia coli. Description: Reduction in protein content in Escherichia coli K-12 at 9.4 uM (reference value: 57 +/- 6.35 mg/g w.w). Type of data set: functional.
The test system of data set [27] is Escherichia coli. Description: Reduction in putrescine content in Escherichia coli K-12 at 9.4 uM by UV and mass spectrometry (reference value: 7.6 +/- 1.2 umol/g w.w). Type of data set: functional.
For data set [28], the system named is Escherichia coli. Description: Reduction in spermidine content in Escherichia coli K-12 at 9.4 uM by UV and mass spectrometry (reference value: 1.63 +/- 0.5 umol/g w.w). Type of data set: functional.
The subject of data set [29] is Escherichia coli K-12. Kind of data set: Drug level in Escherichia coli K-12 at 9.4 uM by RP-HPLC method. Type of data set: ADME, organism-based. To be noted: in vivo.
For data set [30], the system named is Escherichia coli. Kind of data set: Reduction in putrescine content in Escherichia coli K-12 at 9.4 uM after 3 hrs by UV and mass spectrometry. Type of data set: functional. To be noted: K-12, 3 h.
Data set [31] concerns Escherichia coli. Kind of data set: Reduction in spermidine content in Escherichia coli K-12 at 9.4 uM after 3 hrs by UV and mass spectrometry. Type of data set: functional. The settings on record: K-12, 3 h.
The test system of data set [32] is Escherichia coli K-12. Description: Drug metabolism in Escherichia coli K-12 assessed as N8,N8-dibenzylspermidine formation at 9.4 uM by RP-HPLC method. Type of data set: ADME, organism-based. The settings on record: escherichia coli k-12, in vivo. The procedure, abridged:
as §3

Data set [33] has as its system Escherichia coli. Kind of data set: Potency index, ratio of IC50 against wild type Escherichia coli K-12 to IC50 against Escherichia coli BL21(DE3) expressing delta-tolC gene. Type of data set: functional.

Take `O=C(CCC(=O)N[C@H](CO)[C@H](O)c1ccc([N+](=O)[O-])cc1)NCCCNCCCCN(Cc1ccccc1)Cc1ccccc1`: the IC50 (as a rule, the concentration at which inhibition is half-maximal) with Staphylococcus aureus [1] was above 100 µM; in the data set with Staphylococcus aureus [2] it was above 100 µM; in the data set on Staphylococcus aureus [3] it was above 200 µM; in the data set with Staphylococcus aureus [4] it was 13.7 µM; with Escherichia coli [5], 32.3 µM; with Escherichia coli [6], 35.5 µM. In addition, the IC50 in the data set with Escherichia coli [7] was 37.1 µM; in the data set on Escherichia coli [8] it was 33.4 µM; with Escherichia coli [9] it was 42.5 µM. The “growth inhibition (GI)” value with Staphylococcus aureus [10], with Staphylococcus aureus [11], in the data set with Staphylococcus aureus [12], in the data set with Escherichia coli [13], in the data set on Escherichia coli [14] and with Escherichia coli [15] was “inactive” throughout. Also, the Activity in the data set on Escherichia coli [16] worked out at 21.8 mg/g; in the data set with Escherichia coli [17], 0.46 µmol/g; in the data set with Escherichia coli [18] it was 0.35 µmol/g. The compound further returned a Drug uptake with Escherichia coli K-12 [19] of 3.96 µM. For the same compound, the inhibition (in general, the share of the control response that was lost under treatment) at 35.5 µM in the data set on Escherichia coli [20] came out at 90%; in the data set with Escherichia coli [21] it was 95%. For the same compound, the Drug metabolism entry in the data set on Escherichia coli K-12 [22] is recorded as “metabolite_notdetected”. Besides, the Km (in general, the substrate concentration at which the rate is half of its maximum) with Escherichia coli [23] was found to be 53.5 µM. For the same compound, the maximum rate (Vmax) (in general, the top rate of the reaction or transport when substrate is in excess) in the data set on Escherichia coli [23] is 4.56 µM/min. For the same compound, the Vmax/Km in the data set with Escherichia coli [24] came out at 0.085 min⁻¹. For the same compound, the inhibition constant Ki (commonly the equilibrium dissociation constant of an inhibitor or competing ligand from its target) in data set [25] worked out at 0.6 µM.
For `NCCCN(CCCCN(Cc1ccccc1)Cc1ccccc1)C(=O)CCC(=O)N[C@H](CO)[C@H](O)c1ccc([N+](=O)[O-])cc1` [listing 1 of 2 here], the IC50 with Staphylococcus aureus [1] is 7 µM; in the data set on Staphylococcus aureus [2], 9 µM; in the data set on Staphylococcus aureus [3] it was 10 µM; with Staphylococcus aureus [4], 4.7 µM; in the data set with Escherichia coli [5], 9.4 µM; in the data set with Escherichia coli [6], 9.4 µM. In addition, the results for the IC50 in the data set on Escherichia coli [7], with Escherichia coli [8] and in the data set with Escherichia coli [9] were 9.4 µM, 9 µM and 19 µM, respectively. For the same compound, the results for the Activity with Escherichia coli [26], in the data set on Escherichia coli [27] and in the data set with Escherichia coli [28] were 13.1 mg/g, 1.14 µmol/g and 0.47 µmol/g, respectively. The compound also yielded a Drug uptake with Escherichia coli K-12 [29] of 1.06 µM. Also, the inhibition at 9.4 µM came out at 75% in the data set on Escherichia coli [30] and 80% in the data set on Escherichia coli [31]. Also, the Drug metabolism result in the data set on Escherichia coli K-12 [32] was “metabolite_notdetected”.
`NCCCNCCCCNCCCNC(=O)CCC(=O)N[C@H](CO)[C@H](O)c1ccc([N+](=O)[O-])cc1`: the half-maximal inhibitory concentration (IC50) was above 200 µM in the data set on Staphylococcus aureus [1]; above 200 µM in the data set with Staphylococcus aureus [2]; above 200 µM in the data set with Staphylococcus aureus [3]; 45.3 µM in the data set with Staphylococcus aureus [4]; above 100 µM in the data set on Escherichia coli [5]; above 100 µM in the data set on Escherichia coli [6]. The IC50 in the data set with Escherichia coli [7] is above 100 µM; with Escherichia coli [8] it was above 100 µM; in the data set on Escherichia coli [9] it was above 200 µM.
As to `NCCCN(CCCCN(Cc1ccccc1)Cc1ccccc1)C(=O)CCC(=O)N[C@H](CO)[C@H](O)c1ccc([N+](=O)[O-])cc1` [listing 2 of 2 here], the “growth inhibition (GI)” value in the data set on Staphylococcus aureus [10], with Staphylococcus aureus [11], in the data set on Staphylococcus aureus [12], in the data set on Escherichia coli [13], with Escherichia coli [14] and in the data set on Escherichia coli [15] was “inactive” throughout. Further, the Km in the data set with Escherichia coli [23] worked out at 37.7 µM. Besides, the maximum rate (Vmax) in the data set with Escherichia coli [23] amounted to 1.54 µM/min. Further, the Vmax/Km with Escherichia coli [24] worked out at 0.041 min⁻¹.
On to `O=C(N[C@H](CO)[C@H](O)c1ccc([N+](=O)[O-])cc1)C(Cl)Cl` [CHLORAMPHENICOL], for which the concentration for half-maximal inhibition (IC50) in the data set with Staphylococcus aureus [1] is 8 µM; with Staphylococcus aureus [2], 6 µM; in the data set on Staphylococcus aureus [3], 14.5 µM; with Staphylococcus aureus [4] it was 3.1 µM; in the data set with Escherichia coli [5], 15.5 µM; in the data set on Escherichia coli [6] it was 6.2 µM. The IC50 with Escherichia coli [7] was found to be 24.7 µM; with Escherichia coli [8] it was 2 µM; in the data set with Escherichia coli [9], 110 µM. The “Ratio IC50” value with Escherichia coli [33] is 3. Also, the “growth inhibition (GI)” value in the data set with Staphylococcus aureus [10], in the data set on Staphylococcus aureus [11], in the data set with Staphylococcus aureus [12], in the data set with Escherichia coli [13], with Escherichia coli [14] and with Escherichia coli [15] was “Active” each time. In addition, the Km in the data set on Escherichia coli [23] came out at 59.3 µM. For the same compound, the maximum rate (Vmax) in the data set with Escherichia coli [23] came to 8.23 µM/min. The Vmax/Km with Escherichia coli [24] was found to be 0.139 min⁻¹. For the same compound, the inhibition constant (Ki) in [25] came out at 0.88 µM.
